Laboratory results: ChEMBL document CHEMBL3244414, “Structure-activity relationships among the O-acyl derivatives of leucomycin. Correlation of minimal inhibitory concentrations with binding to Escherichia coli ribosomes” (J Med Chem, 1977)
In brackets after ≈: the same amount, converted by molar mass.

Assays:
Bacillus spizizenii = assay: Antimicrobial activity against Bacillus subtilis ATCC 6633 by agar dilution method; type: functional
In short: (§1)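 Read-out is the minimal inhibitory concentration, found by agar dilution against the named strain.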

Klebsiella pneumoniae = assay: Antimicrobial activity against Klebsiella pneumoniae ATCC 10031 by agar dilution method; type: functional; in short: as §1
Bacterial 70S ribosome = assay: (§2) Displacement of [14C]erythromycin from Escherichia coli ribosomes after 30 mins by scintillation spectrometer analysis
In short: (§3)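 NH4Cl-washed E. coli ribosomes with [14C]erythromycin A and varied competitor concentrations in 0.01 M Tris-HCl pH 7.2, 0.1 M KCl, 0.004 M MgCl2, 0.01 M NH4Cl. Incubated 30 min at 24 °C, stopped by dilution in cold Tris/KCl/MgCl2 buffer, membrane-filtered, washed three times, dried, scintillation counted. Reports the concentration giving 50% inhibition of binding.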

[1] = target: Bacterial 70S ribosome (Bacteria) (UniProt P0A7V0+P60723+P0AG67+P0A7R5+P0A7R9+P0A7S3+P0A7S9+P0AG59+P0ADZ4+P0A7T3+P0AG63+P0A7T7+P0A7U3+P0A7U7+P68679+P0A7V3+P0A7V8+P0A7W1+P02358+P02359+P0A7W7+P0A7X3+P0A7J3+P0A7J7+P0AA10+P0ADY3+P02413+P0ADY7+P0AG44+P0C018+P0A7K6+P0A7L0+P0A7L3+P0AG48+P61175+P0ADZ0+P60624+P68919+P0A7L8+P0A7M2+P0A7M6+P60422+P0AG51+P0A7N1+P0A7M9+P0A7N4+P0A7N9+P0A7P5+P0A7Q1+Q2EEQ2+P0A7Q6+P60438+P62399+P0AG55+P0A7K2); assay: as §2; in short: as §3
Staphylococcus aureus = assay: Antimicrobial activity against Staphylococcus aureus ATCC 6538P by agar dilution method; type: functional; in short: as §1
[2] = Bacillus spizizenii, ATCC 6633, read-out: MIC
[3] = Klebsiella pneumoniae, ATCC 10031, read-out: MIC
[4] = Staphylococcus aureus, ATCC 6538P, read-out: MIC

Structure (SMILES)	MIC (Bacillus spizizenii; [2]) [mg/L]	MIC (Klebsiella pneumoniae; [3]) [mg/L]	IC50 (Bacterial 70S ribosome) [µM]	pK50 [1]	MIC (Staphylococcus aureus; [4]) [mg/L]	MIC (Bacillus spizizenii) [mg/L]	MIC (Klebsiella pneumoniae) [mg/L]	MIC (Staphylococcus aureus) [mg/L]
CCCC(=O)O[C@H]1[C@H](C)O[C@@H](O[C@H]2[C@H](N(C)C)[C@@H](O)[C@H](O[C@H]3[C@@H](CC=O)C[C@@H](C)[C@@H](OC(C)=O)/C=C/C=C/C[C@@H](C)OC(=O)C[C@@H](OC(C)=O)[C@@H]3OC)O[C@@H]2C)C[C@@]1(C)O	0.8 (≈ 0.935 µM)	100 (≈ 117 µM)	2.2	5.7	1.6 (≈ 1.87 µM)			
CCCC(=O)O[C@H]1[C@H](C)O[C@@H](O[C@H]2[C@H](N(C)C)[C@@H](OC(C)=O)[C@H](O[C@H]3[C@@H](CC=O)C[C@@H](C)[C@@H](O)/C=C/C=C/C[C@@H](C)OC(=O)C[C@@H](OC(C)=O)[C@@H]3OC)O[C@@H]2C)C[C@@]1(C)O	0.8 (≈ 0.935 µM)	100 (≈ 117 µM)	20.9	4.7	0.8 (≈ 0.935 µM)			
CCCC(=O)O[C@H]1[C@H](C)O[C@@H](O[C@H]2[C@H](N(C)C)[C@@H](O)[C@H](O[C@H]3[C@@H](CC=O)C[C@@H](C)[C@@H](O)/C=C/C=C/C[C@@H](C)OC(=O)C[C@@H](O)[C@@H]3OC)O[C@@H]2C)C[C@@]1(C)O	0.8 (≈ 1.04 µM)	12.5 (≈ 16.2 µM)	1.1	6	0.4 (≈ 0.518 µM)			
CCCC(=O)O[C@H]1[C@H](C)O[C@@H](O[C@H]2[C@H](N(C)C)[C@@H](OC(=O)CC)[C@H](O[C@H]3[C@@H](CC=O)C[C@@H](C)[C@@H](O)/C=C/C=C/C[C@@H](C)OC(=O)C[C@@H](OC(C)=O)[C@@H]3OC)O[C@@H]2C)C[C@@]1(C)O	0.8 (≈ 0.919 µM)	25 (≈ 28.7 µM)	17.8	4.8	1.6 (≈ 1.84 µM)			
CO[C@@H]1[C@@H](O[C@@H]2O[C@H](C)[C@@H](O[C@H]3C[C@@](C)(O)[C@@H](O)[C@H](C)O3)[C@H](N(C)C)[C@H]2O)[C@@H](CC=O)C[C@@H](C)[C@@H](OC(C)=O)/C=C/C=C/C[C@@H](C)OC(=O)C[C@H]1OC(C)=O	1.6 (≈ 2.04 µM)	50 (≈ 63.6 µM)	6.3	5.2	3.1 (≈ 3.94 µM)			
CO[C@@H]1[C@@H](O[C@@H]2O[C@H](C)[C@@H](O[C@H]3C[C@@](C)(O)[C@@H](OC(C)=O)[C@H](C)O3)[C@H](N(C)C)[C@H]2O)[C@@H](CC=O)C[C@@H](C)[C@@H](O)/C=C/C=C/C[C@@H](C)OC(=O)C[C@H]1OC(C)=O	6.3 (≈ 8.02 µM)	100 (≈ 127 µM)	6.7	5.2	3.1 (≈ 3.94 µM)			
CCCC(=O)O[C@H]1[C@H](C)O[C@@H](O[C@H]2[C@H](N(C)C)[C@@H](OC(C)=O)[C@H](O[C@H]3[C@@H](CC=O)C[C@@H](C)[C@@H](O)/C=C/C=C/C[C@@H](C)OC(=O)C[C@@H](O)[C@@H]3OC)O[C@@H]2C)C[C@@]1(C)O	0.8 (≈ 0.983 µM)	12.5 (≈ 15.4 µM)	14.8	4.8	1.6 (≈ 1.97 µM)			
CO[C@@H]1[C@@H](O[C@@H]2O[C@H](C)[C@@H](O[C@H]3C[C@@](C)(O)[C@@H](OC(C)=O)[C@H](C)O3)[C@H](N(C)C)[C@H]2O)[C@@H](CC=O)C[C@@H](C)[C@@H](OC(C)=O)/C=C/C=C/C[C@@H](C)OC(=O)C[C@H]1O	3.1 (≈ 3.94 µM)	50 (≈ 63.6 µM)	2.1	5.7	6.3 (≈ 8.02 µM)			
CCCC(=O)O[C@H]1[C@H](C)O[C@@H](O[C@H]2[C@H](N(C)C)[C@@H](OC(=O)CCC(=O)O)[C@H](O[C@H]3[C@@H](CC=O)C[C@@H](C)[C@@H](OC(C)=O)/C=C/C=C/C[C@@H](C)OC(=O)C[C@@H](O)[C@@H]3OC)O[C@@H]2C)C[C@@]1(C)O	1.6 (≈ 1.75 µM)	25 (≈ 27.4 µM)	3.3	5.5	1.6 (≈ 1.75 µM)			
CO[C@@H]1[C@@H](O[C@@H]2O[C@H](C)[C@@H](O[C@H]3C[C@@](C)(O)[C@@H](OC(=O)CC(C)C)[C@H](C)O3)[C@H](N(C)C)[C@H]2OC(C)=O)[C@@H](CC=O)C[C@@H](C)[C@@H](O)/C=C/C=C/C[C@@H](C)OC(=O)C[C@H]1OC(C)=O	0.8 (≈ 0.919 µM)	25 (≈ 28.7 µM)	33.9	4.5	1.6 (≈ 1.84 µM)			
CCC(=O)O[C@H]1/C=C/C=C/C[C@@H](C)OC(=O)C[C@@H](OC(C)=O)[C@H](OC)[C@@H](O[C@@H]2O[C@H](C)[C@@H](O[C@H]3C[C@@](C)(O)[C@@H](OC(=O)CC(C)C)[C@H](C)O3)[C@H](N(C)C)[C@H]2O)[C@@H](CC=O)C[C@H]1C	0.4 (≈ 0.452 µM)	100 (≈ 113 µM)	1.9	5.7	3.1 (≈ 3.51 µM)			
CCCC(=O)O[C@H]1[C@H](C)O[C@@H](O[C@H]2[C@H](N(C)C)[C@@H](OC(=O)CC)[C@H](O[C@H]3[C@@H](CC=O)C[C@@H](C)[C@@H](O)/C=C/C=C/C[C@@H](C)OC(=O)C[C@@H](O)[C@@H]3OC)O[C@@H]2C)C[C@@]1(C)O	1.6 (≈ 1.93 µM)	12.5 (≈ 15.1 µM)	13.8	4.9	0.8 (≈ 0.966 µM)			
CO[C@@H]1[C@@H](O[C@@H]2O[C@H](C)[C@@H](O[C@H]3C[C@@](C)(O)[C@@H](OC(=O)CC(C)C)[C@H](C)O3)[C@H](N(C)C)[C@H]2O)[C@@H](CC=O)C[C@@H](C)[C@@H](O)/C=C/C=C/C[C@@H](C)OC(=O)C[C@H]1O (stereo in doubt; 2) [KITASAMYCIN]			1	6		0.4 (≈ 0.509 µM)	25 (≈ 31.8 µM)	1.6 (≈ 2.04 µM)
CCCC(=O)O[C@H]1[C@H](C)O[C@@H](O[C@H]2[C@H](N(C)C)[C@@H](O)[C@H](O[C@H]3[C@@H](CC=O)C[C@@H](C)[C@@H](OC(=O)C(Cl)Cl)/C=C/C=C/C[C@@H](C)OC(=O)C[C@@H](O)[C@@H]3OC)O[C@@H]2C)C[C@@]1(C)O	1.6 (≈ 1.81 µM)	25 (≈ 28.3 µM)	1.3	5.9	1.6 (≈ 1.81 µM)			
CCC(=O)O[C@H]1/C=C/C=C/C[C@@H](C)OC(=O)C[C@@H](O)[C@H](OC)[C@@H](O[C@@H]2O[C@H](C)[C@@H](O[C@H]3C[C@@](C)(O)[C@@H](OC(=O)C(C)CC)[C@H](C)O3)[C@H](N(C)C)[C@H]2O)[C@@H](CC=O)C[C@H]1C (some centres undefined)	0.8 (≈ 0.95 µM)	50 (≈ 59.4 µM)	1.7	5.8	1.6 (≈ 1.9 µM)			
CO[C@@H]1[C@@H](O[C@@H]2O[C@H](C)[C@@H](O[C@H]3C[C@@](C)(O)[C@@H](OC(=O)CC(C)C)[C@H](C)O3)[C@H](N(C)C)[C@H]2O)[C@@H](CC=O)C[C@@H](C)[C@@H](O)/C=C/C=C/C[C@@H](C)OC(=O)C[C@H]1OC(C)=O [JOSAMYCIN]	0.4 (≈ 0.483 µM)	25 (≈ 30.2 µM)	1.2	5.9	1.6 (≈ 1.93 µM)			
CCCC(=O)O[C@H]1[C@H](C)O[C@@H](O[C@H]2[C@H](N(C)C)[C@@H](O)[C@H](O[C@H]3[C@@H](CC=O)C[C@@H](C)[C@@H](OC(C)=O)/C=C/C=C/C[C@@H](C)OC(=O)C[C@@H](O)[C@@H]3OC)O[C@@H]2C)C[C@@]1(C)O	0.4 (≈ 0.491 µM)	25 (≈ 30.7 µM)	0.9	6.1	1.6 (≈ 1.97 µM)			
CO[C@@H]1[C@@H](O[C@@H]2O[C@H](C)[C@@H](O[C@H]3C[C@@](C)(O)[C@@H](OC(=O)CC(C)C)[C@H](C)O3)[C@H](N(C)C)[C@H]2OC(C)=O)[C@@H](CC=O)C[C@@H](C)[C@@H](OC(C)=O)/C=C/C=C/C[C@@H](C)OC(=O)C[C@H]1OC(C)=O	1.6 (≈ 1.75 µM)	100 (≈ 110 µM)	21.4	4.7	1.6 (≈ 1.75 µM)			
CCC(=O)O[C@H]1[C@H](O[C@H]2[C@@H](CC=O)C[C@@H](C)[C@@H](OC(=O)CC)/C=C/C=C/C[C@@H](C)OC(=O)C[C@@H](OC(C)=O)[C@@H]2OC)O[C@H](C)[C@@H](O[C@H]2C[C@@](C)(O)[C@@H](OC(=O)CC(C)C)[C@H](C)O2)[C@@H]1N(C)C	6.3 (≈ 6.7 µM)	100 (≈ 106 µM)	> 100		6.3 (≈ 6.7 µM)			
